Source: ChEMBL document CHEMBL3243989, “Antibacterial N-[omega, omega'-bis(alicyclic and aryl)-sec-alkyl]poly(methylene)triamine and -tetramine hydrochloride salts” (J Med Chem, 1979)
One block for each compound: values may come before it. Calls of active or inactive are those of the source. The rule behind the calls is not given here.

What was measured:
Staphylococcus aureus [1] = experiment: Antibacterial activity against Staphylococcus aureus MB2865 assessed as growth inhibition; format: functional
Outline: (§1)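 MIC (µg/mL) by in vitro growth inhibition in an assay system at pH 7.4. Tetracycline was run routinely to check medium, incubation conditions and inoculum virility.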

Pseudomonas aeruginosa [2] = experiment: Antibacterial activity against Pseudomonas aeruginosa MB2245 assessed as growth inhibition; format: functional; outline: as §1
Bacillus subtilis = experiment: Antibacterial activity against Bacillus subtilis MB964 assessed as growth inhibition; format: functional; outline: as §1
Proteus vulgaris = experiment: Antibacterial activity against Proteus vulgaris MB838 assessed as growth inhibition at 200 ug/mL; format: functional, organism-based
[3] = test system: Bordetella bronchiseptica; experiment: Antibacterial activity against Bordetella bronchiseptica MB905 assessed as growth inhibition; format: functional; outline: as §1
Klebsiella aerogenes = experiment: Antibacterial activity against Klebsiella aerogenes MB1503 assessed as growth inhibition; format: functional; outline: as §1
Escherichia coli = experiment: Antibacterial activity against Escherichia coli MB2884 assessed as growth inhibition; format: functional; outline: as §1
[4] = test system: Bordetella bronchiseptica; experiment: Antibacterial activity against Bordetella bronchiseptica MB3551 assessed as growth inhibition; format: functional; outline: as §1
Salmonella = experiment: Antibacterial activity against Salmonella schottmuelleri MB2837 assessed as growth inhibition; format: functional; outline: as §1
Streptococcus pyogenes = experiment: Antibacterial activity against Streptococcus pyogenes assessed as growth inhibition at 2 to 8 ug/mL; format: functional, organism-based
Pasteurella multocida = experiment: Antibacterial activity against Pasteurella multocida MB7 assessed as growth inhibition at 2 to 8 ug/mL; format: functional, organism-based
Pseudomonas aeruginosa [5] = experiment: Antibacterial activity against Pseudomonas aeruginosa MB418 assessed as growth inhibition; format: functional; outline: as §1
[6] = test system: Corynebacterium pseudodiphtheriticum; experiment: Antibacterial activity against Corynebacterium pseudodiphtheriticum assessed as growth inhibition at 15 ug/mL; format: functional, organism-based
Staphylococcus aureus [7] = experiment: Antibacterial activity against Staphylococcus aureus MB108 assessed as growth inhibition; format: functional; outline: as §1
[8] = Metal chelate stability constant of the compound assessed as copper ion complex formation; format: physicochemical
[9] = Lipophilicity, log P of the compound; conditions: octanol/water
[10] = test system: Corynebacterium pseudodiphtheriticum; experiment: Antibacterial activity against Corynebacterium pseudodiphtheriticum assessed as growth inhibition at 2 to 8 ug/mL; format: functional, organism-based

Compound: CC(C)(C)c1ccc(CCCC(CCCc2ccc(C(C)(C)C)cc2)NCCCNCCCNCCCN)cc1.Cl
MIC (Staphylococcus aureus [1]): 20 µg/mL | MIC (Pseudomonas aeruginosa [2]): 100 µg/mL | MIC (Bacillus subtilis): 10 µg/mL | growth inhibition (GI) (Proteus vulgaris): inactive | MIC [3]: 20 µg/mL | MIC (Klebsiella aerogenes): > 200 µg/mL | MIC (Escherichia coli): > 200 µg/mL | MIC [4]: 30 µg/mL | MIC (Salmonella): 15 µg/mL | growth inhibition (GI) (Streptococcus pyogenes): Active | growth inhibition (GI) (Pasteurella multocida): Active | MIC (Pseudomonas aeruginosa [5]): 80 µg/mL | growth inhibition (GI) [6]: Active | MIC (Staphylococcus aureus [7]): 30 µg/mL

log K [8]: 23.9
Compound: NCCNCCCNCCN

logP [9]: -0.82
Compound: NCCNCCNCCN [TRIENTINE]

Compound: NCCCNCCCN [NORSPERMIDINE]
log K [8]: 14.2

Compound: CC(C)(C)c1ccc(CCCC(CCCc2ccc(C(C)(C)C)cc2)NCCCNCCCN)cc1.Cl
MIC (Staphylococcus aureus [1]): 10 µg/mL | MIC (Pseudomonas aeruginosa [2]): 40 µg/mL | MIC (Bacillus subtilis): 8 µg/mL | growth inhibition (GI) (Proteus vulgaris): inactive | MIC [3]: 8 µg/mL | MIC (Klebsiella aerogenes): 40 µg/mL | MIC (Escherichia coli): 40 µg/mL | MIC [4]: 8 µg/mL | MIC (Salmonella): 8 µg/mL | growth inhibition (GI) (Streptococcus pyogenes): Active | growth inhibition (GI) (Pasteurella multocida): Active | MIC (Pseudomonas aeruginosa [5]): 80 µg/mL | growth inhibition (GI) [10]: inactive | MIC (Staphylococcus aureus [7]): 20 µg/mL

Compound: CC1(C)C2CCC(C2)C1CCC(CCC1C2CCC(C2)C1(C)C)NCCNCCN.Cl (configuration not stated)
MIC (Staphylococcus aureus [1]): 6 µg/mL | MIC (Pseudomonas aeruginosa [2]): > 200 µg/mL | MIC (Bacillus subtilis): 6 µg/mL | growth inhibition (GI) (Proteus vulgaris): inactive | MIC [3]: 4 µg/mL | MIC (Klebsiella aerogenes): 10 µg/mL | MIC (Escherichia coli): 4 µg/mL | MIC [4]: 4 µg/mL | MIC (Salmonella): 50 µg/mL | growth inhibition (GI) (Streptococcus pyogenes): Active | growth inhibition (GI) (Pasteurella multocida): Active | MIC (Pseudomonas aeruginosa [5]): 200 µg/mL | growth inhibition (GI) [10]: inactive | MIC (Staphylococcus aureus [7]): 6 µg/mL

Compound: Cl.NCCCNCCCNC(CCC1CCCC1)CCC1CCCC1
MIC (Staphylococcus aureus [1]): 15 µg/mL | MIC (Pseudomonas aeruginosa [2]): 30 µg/mL | MIC (Bacillus subtilis): 6 µg/mL | growth inhibition (GI) (Proteus vulgaris): inactive | MIC [3]: 4 µg/mL | MIC (Klebsiella aerogenes): 15 µg/mL | MIC (Escherichia coli): 30 µg/mL | MIC [4]: 4 µg/mL | MIC (Salmonella): 8 µg/mL | growth inhibition (GI) (Streptococcus pyogenes): Active | growth inhibition (GI) (Pasteurella multocida): Active | MIC (Pseudomonas aeruginosa [5]): 60 µg/mL | growth inhibition (GI) [10]: inactive | MIC (Staphylococcus aureus [7]): 20 µg/mL

Compound: CC1(C)C2CCC(C2)C1CCC(CCC1C2CCC(C2)C1(C)C)NCCCNCCNCCCN.Cl (configuration not stated)
MIC (Staphylococcus aureus [1]): 8 µg/mL | MIC (Pseudomonas aeruginosa [2]): 15 µg/mL | MIC (Bacillus subtilis): 4 µg/mL | growth inhibition (GI) (Proteus vulgaris): inactive | MIC [3]: 4 µg/mL | MIC (Klebsiella aerogenes): 15 µg/mL | MIC (Escherichia coli): 30 µg/mL | MIC [4]: 4 µg/mL | MIC (Salmonella): 4 µg/mL | growth inhibition (GI) (Streptococcus pyogenes): Active | growth inhibition (GI) (Pasteurella multocida): Active | MIC (Pseudomonas aeruginosa [5]): 30 µg/mL | growth inhibition (GI) [10]: inactive | MIC (Staphylococcus aureus [7]): 4 µg/mL

Compound: CC1(C)C2CCC(C2)C1CCC(CCC1C2CCC(C2)C1(C)C)NCCCNCCCN.Cl (configuration not stated)
MIC (Staphylococcus aureus [1]): 10 µg/mL | MIC (Pseudomonas aeruginosa [2]): 10 µg/mL | MIC (Bacillus subtilis): 4 µg/mL | growth inhibition (GI) (Proteus vulgaris): inactive | MIC [3]: 4 µg/mL | MIC (Klebsiella aerogenes): 4 µg/mL | MIC (Escherichia coli): 8 µg/mL | MIC [4]: 4 µg/mL | MIC (Salmonella): 4 µg/mL | growth inhibition (GI) (Streptococcus pyogenes): Active | growth inhibition (GI) (Pasteurella multocida): Active | MIC (Pseudomonas aeruginosa [5]): 8 µg/mL | growth inhibition (GI) [10]: inactive | MIC (Staphylococcus aureus [7]): 4 µg/mL
